Reference: publication PMC4100979 (Chembiochem : a European journal of chemical biology, 2013)
Entries after “also recorded” stand apart in the source; their conditions may differ.

Columns and labels:
GLP-1R on βTC3 cells = biological target: T1, GLP-1R on βTC3 cells (Mus musculus, UniProt O35659); test: Saturation binding of bivalent Eu-labelled ligand in presence of unlabelled Glb; conditions: 300 nM Glb, below 35 nM Eu-ligand
T1 sequence (O35659 22-463): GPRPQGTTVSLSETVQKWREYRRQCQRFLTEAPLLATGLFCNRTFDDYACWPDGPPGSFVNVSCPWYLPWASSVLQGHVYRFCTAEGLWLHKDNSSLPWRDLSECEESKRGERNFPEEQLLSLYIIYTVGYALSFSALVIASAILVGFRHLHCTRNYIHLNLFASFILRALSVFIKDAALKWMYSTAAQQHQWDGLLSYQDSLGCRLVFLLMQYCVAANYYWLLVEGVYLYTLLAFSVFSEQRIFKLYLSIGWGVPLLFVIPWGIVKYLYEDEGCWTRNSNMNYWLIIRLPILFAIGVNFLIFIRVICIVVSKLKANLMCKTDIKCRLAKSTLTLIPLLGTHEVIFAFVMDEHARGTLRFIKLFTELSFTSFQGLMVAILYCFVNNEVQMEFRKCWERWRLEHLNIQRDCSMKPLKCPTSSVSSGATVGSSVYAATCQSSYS

[1] = system: GLP-1R and SUR1 on βTC3 cells; test: Competition of 15 nM Eu-GLP-1/Glb 10 by unlabelled monomers in live βTC3 cells; type: binding; conditions: 1.6 nM monomer vs 15 nM Eu-GLP-1/Glb 10, 1 hr, Figure 3
How it was run: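 βTC3 cells, ~70,000/well, grown 3 days. They were exposed for 1 h to 15 nM Eu-labelled bivalent ligand with 4.1 fM or 1.6 nM unlabelled GLP-1 or Glb, in RPMI binding medium (1 mM 1,10-phenanthroline, 200 mg/L bacitracin, 0.5 mg/L leupeptin, 0.2% BSA). Non-specific binding was not measured. Cells were washed three times, then given enhancement solution for ≥30 min at 37°C. Eu time-resolved fluorescence was read at 340/615 nm. Quadruplicates unless noted.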

INS 832/3 cells = test: Insulin secretion; type: cell-based, rat; conditions: 20 mM glucose vs 1 mM glucose, 2 hour incubation; p<0.05
How it was run: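 INS 832/3 cells were seeded at 500,000/well and grown 72 h. They were rinsed in HBSS with 1 mM glucose, then held 2 h in the same. Medium was replaced with the test glucose level (1 or 20 mM) ± secretagogues for 2 h. Secreted insulin was measured by rat insulin ELISA (ng/ml) and expressed as % of the mean 1 mM glucose secretion within each experiment.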

Molecule | effect of unlabelled Glb on high affinity binding of Eu-GLP-1/Glb 10 (GLP-1R on βTC3 cells) | effect of unlabelled monomer on bivalent binding [1] | induction of insulin secretion by glucose (INS 832/3 cells)
COc1ccc(Cl)cc1C(=O)NCCc1ccc(S(=O)(=O)NC(=O)NC2CCCCC2)cc1 [Glb, glibenclamide] | blocks high affinity binding; also recorded: blocked the high affinity binding | bivalent binding is lost | –
OC[C@H]1OC(O)[C@H](O)[C@@H](O)[C@@H]1O (stereo partly shown) [glucose] | – | – | ~ 4 fold
GLP-1: unlabelled GLP-1 monomer used as competitor | – | bivalent binding is lost | –
